Measurements pooled from the literature.
Protocols differ between the studies behind these lines. Values after ≈ are worked out from the molar mass of the structure shown.

Compound	organism	test	test system	setting	endpoint	value
CN(Cc1ccc(C(C)(C)C)cc1)Cc1cccc2ccccc12	Trichophyton mentagrophytes	microbial growth, disc diffusion	ATCC18748	0.0005 µg/mL, 72 h	inhibition zone	14.5 mm
Cn1cc2c3c1C(=O)C(NCCc1ccc(O)cc1)=CC3=NCC2	Babesia divergens	parasite growth, SYBR Green		60 h, blood stage	IC50	1 µM
COC1=CC(=O)c2ccccc2C1=O	Trichophyton mentagrophytes	microbial growth, broth dilution	ATCC9533	96 h	MIC	6.25 µg/mL (≈ 33.2 µM)
CN(C)c1ccc(-c2c(C(N)=S)c(N)n(N)c(=O)c2C#N)cc1	Enterobacter cloacae	microbial growth, well diffusion	ATCC23355	500 µg/mL	inhibition zone	14 mm
NC1=CC2=NCCc3c[nH]c(c32)C1=O	Babesia divergens	parasite growth, SYBR Green		60 h, blood stage	IC50	0.411 µM
Cc1c(C(N)=S)c(N)n(N)c(=O)c1C#N	Enterobacter cloacae	microbial growth, well diffusion	ATCC23355	500 µg/mL	inhibition zone	19 mm
CN(Cc1ccc(C2(C(F)(F)F)CC2)cc1)Cc1cccc2ccccc12	Trichophyton mentagrophytes	microbial growth, disc diffusion	ATCC18748	0.001 µg/mL, 72 h	inhibition zone	8.5 mm
O=C1C=C2NCCc3c[nH]c(c32)C1=O	Babesia divergens	parasite growth, SYBR Green		60 h, blood stage	IC50	10 µM
N#Cc1c(-c2ccc(OCc3ccccc3)cc2)c(C(N)=S)c(N)n(N)c1=O	Enterobacter cloacae	microbial growth, well diffusion	ATCC23355	500 µg/mL	inhibition zone	15 mm
